# From the RNAGym collection of RNA variant scans (doi:10.1126/science.aae0568)
# Variants at the floor of the assay were thinned out.
# B1: tRNA (parent)
# chain: GUUCCGUUGGCGUAAUGGUAACGCGUCUCCCUCCUAAGGAGAAGACUGCGGGUUCGAGUCCCGUACGGAACG
# Variants of: B1
# Test: yeast fitness relative to wild type (ratio to wild type); higher = fitter; tRNA-Arg(CCU), competitive growth, 37 C, YPD
# How it was run: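 Amplicons of the tRNA-Arg(CCU) gene were sequenced, 100-nucleotide paired-end, from the start population and from each end population of a pooled yeast competition. The competition, in six parallel replicates, lasted 24 hours in YPD at 37°C. Fitness relative to wild type was calculated from changes in genotype frequencies. Genotypes had to have ≥ 100 starting reads, and estimates < 0.5 were set to 0.5.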
row,Variant,yeast fitness
1,C29G G56A G68C,≤ 0.5
2,C29U A45G,0.98
3,C29U A45U,0.928
4,C29A U35C G50A,≤ 0.5
5,C29G A42G G52C,0.702
6,C29G G39C A70U,0.633
7,C29G C33U C34G U54A,0.545
8,C29U A37C C49U C55G G68C,≤ 0.5
9,C29G G44U A65G,≤ 0.5
10,C29G A40U A65U,≤ 0.5
11,C29G G56C C61A,0.512
12,C29G G48A C55G A57G,≤ 0.5
13,C29A U35C A40U,0.639
14,C29U A37U,0.734
15,C29U A37G,0.729
16,C29U A36C A45U U54C,≤ 0.5
17,C29G C30G C49A G56C C61U A69C,0.717
18,C29G A37G G67C,0.672
19,C29G A45C,0.614
20,C29G C33U U47C,≤ 0.5
21,C29G U32C C34U G56A,0.667
22,C29A U47C A57C U59A,≤ 0.5
23,C29G C31U A37U,≤ 0.5
24,C29G U35G,≤ 0.5

row,Variant,yeast fitness
1,C29G U35A,0.582
2,C29G U35C,0.522
3,C29G A37G C60U A69C,≤ 0.5
4,C29G G58C A65C,≤ 0.5
5,C29G C55U U59G,≤ 0.5
6,C29G U53C C61G G67A A69C,≤ 0.5
7,C29G G58A,0.68
8,C29U A70U,0.827
9,C29G A65G C66A,≤ 0.5
10,C29G C33A C34A A57U,0.54
11,C29U C30U U59A,≤ 0.5
12,C29G A65U,0.579
13,C29U A42U C66A,0.567
14,C29G A40U A43G C46G U64A,≤ 0.5
15,C29A U35C A70G,≤ 0.5
16,C29U C31U A57C C62U,0.558
17,C29G C33G U35G G44A,0.628
18,C29G G51C,0.55
19,C29U A36U C66G,≤ 0.5
20,C29G A57U C60A,≤ 0.5
21,C29G C61A C62U,≤ 0.5
22,C29G U32A C33U,≤ 0.5
23,C29A G52C G68A,≤ 0.5
24,C29G C49U U53C A57C C60G U64C G68U,≤ 0.5

row,Variant,yeast fitness
1,C29G U32C,0.563
2,C29G U32A,0.501
3,C29U A45C G67A,0.536
4,C29G C49G G50C A69U A70C,≤ 0.5
5,C29G A36U A43G,≤ 0.5
6,C29G C30G,0.814
7,C29U A37G G39C C49U,≤ 0.5
8,C29G A57U,0.72
9,C29G G38A A43U,0.689
10,C29G C33G G58C C62G,≤ 0.5
11,C29G G41C C66G G68A,0.587
12,C29G A37G,0.599
13,C29G C60G C61U,0.52
14,C29G C46G G48C C62U,≤ 0.5
15,C29G C49A C55A C61U,≤ 0.5
16,C29G U53A,0.523
17,C29U C31G C33A,0.648
18,C29G U35G C61U,0.552
19,C29U A40C,0.815
20,C29U A40U,0.836
21,C29G C31G C46G C55U,≤ 0.5
22,C29G A42C G56A,0.601
23,C29G U47A,0.561
24,C29G U47G,0.707

row,Variant,yeast fitness
1,C29G C46U A70U,0.618
2,C29G C31G U59A A69G,≤ 0.5
3,C29G C33U A37G A40C A57C,≤ 0.5
4,C29G G58C A69U,0.607
5,C29G A42C G52C U59A,≤ 0.5
6,C29U C30A G38A,≤ 0.5
7,C29U C30U,0.763
8,C29U C30G,0.716
9,C29U C30A,0.744
10,C29G G52C,≤ 0.5
11,C29G G39A G41A,≤ 0.5
12,C29G U35G G41C C62U U64A,0.602
13,C29U A37U C46U,0.602
14,C29U A65C,0.751
15,C29U A65G,0.934
16,C29G A40G G63A,≤ 0.5
17,C29G A40U C61U C66U,≤ 0.5
18,C29A G48C A69C,0.531
19,C29A U59C,0.688
20,C29G A70U,0.682
21,C29G A70G,0.548
22,C29G A70C,0.76
23,C29G A45G A69C A70C,≤ 0.5
24,C29G U35C A57G,≤ 0.5

row,Variant,yeast fitness
1,C29U A57G,0.908
2,C29G A42C,0.685
3,C29G A42G,0.694
4,C29G A42U,0.712
5,C29U C33G A40C A57G,≤ 0.5
6,C29U C31G C34G A37C C46A G50A A57U C66U,≤ 0.5
7,C29G A40C A42C G58A,≤ 0.5
8,C29G G56A C61U,≤ 0.5
9,C29G G56A C61A,0.547
10,C29U A37U G67A,0.643
11,C29G C33U U35C G38A,≤ 0.5
12,C29U A36C A57U,≤ 0.5
13,C29U A43U C46A,0.76
14,C29G C30G C46G,0.521
15,C29U A40G U47A C61U C62A A70G,≤ 0.5
16,C29A G63A,0.623
17,C29A U32C U35A,≤ 0.5
18,C29G U35G C60G,≤ 0.5
19,C29G U32G G38A G48C G67U A69C,≤ 0.5
20,C29G C55U A65G C66A,≤ 0.5
21,C29U A45U U54A,≤ 0.5
22,C29G U32C A36G C60A,≤ 0.5
23,C29G U47C C49G C60G,0.648
24,C29G G44C A45U U47A,≤ 0.5

row,Variant,yeast fitness
1,C29G C33U G44C G48C C55A,≤ 0.5
2,C29G C49G U53G A57G,≤ 0.5
3,C29G A36U C49U,0.538
4,C29A U32C A42U G67A,0.522
5,C29G C55U G67C,≤ 0.5
6,C29U A42C G67C,0.505
7,C29G A69U,0.771
8,C29G A69C,0.628
9,C29G U35G C60G C62G,≤ 0.5
10,C29U C31G C34A,≤ 0.5
11,C29G A40U C55A G67C,≤ 0.5
12,C29G G48A,0.586
13,C29G G48C,0.563
14,C29G C33U A45U G56A U59C A65C A70G,≤ 0.5
15,C29U A36G A40U G56C A69C,≤ 0.5
16,C29G G48A A70U,≤ 0.5
17,C29A G58A,0.653
18,C29U C33A G63A A65C C66A,≤ 0.5
19,C29G A42U U47G A57C C61A,≤ 0.5
20,C29G U47G C49G U54G,≤ 0.5
21,C29U A42G U64C,0.592
22,C29G A37C G58A,≤ 0.5
23,C29G C60G,0.851
24,C29U C31A U53G,≤ 0.5

row,Variant,yeast fitness
1,C29G C66U,0.648
2,C29G C66A,0.506
3,C29G C49G,0.563
4,C29G C49U,0.718
5,C29G C33G C49U,0.536
6,C29A U64C A69C,≤ 0.5
7,C29A U35C,≤ 0.5
8,C29A U54G,≤ 0.5
9,C29G C33G G52C,0.579
10,C29A U35C G67A,≤ 0.5
11,C29U C31U A42C A69C,0.673
12,C29G A42G C46A A57C,≤ 0.5
13,C29G U35A G68C,≤ 0.5
14,C29U A40U A65U,0.584
15,C29U A40C C66U,0.642
16,C29G A36U,0.569
17,C29G A36G,0.548
18,C29G C31A C33G G41A A43G C61U,≤ 0.5
19,C29G C62A C66U,≤ 0.5
20,C29U C31A C55U A57C,0.62
21,C29G C55A U64C,≤ 0.5
22,C29U C33U C61G,≤ 0.5
23,C29A U47A G68C,≤ 0.5
